Screening results deposited in PubChem BioAssay by several laboratories.
hiPSC survival – increases survival of single human iPS cells | hiPSC single-cell survival, ATPlite luminescence; 100% = ROCK inhibitor wells, 0% = DMSO | survival enhancement, % at 20 µM | 360,000 compounds, 0.044% hits | AID 602274; in the data active means survival enhancement above about 18%;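 further: cells exposed to compounds for 16 hours before the ATP read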
E coli Lon inh – inhibitors of E. coli Lon protease; purified E. coli Lon protease, fluorescence polarization; P0A9M0; 360,000 compounds, 0.42% hits; inhibition, % at 7.94 µM; AID 602123; in the data active means inhibition above about 13%, passing the limit was not always enough;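 further: 0% = enzyme with probe and DMSO and 100% = no enzyme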
TbMetRS inhib – blocks T. brucei methionyl-tRNA synthetase activity. purified T. brucei MetRS, ATP depletion, Kinase-Glo luminescence. inhibition, % at 11.9 µM. AID 624268. 360,000 compounds, 0.4% hits;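 active means inhibition above a per-plate cutoff of the control wells' mean inhibition plus 3 SD, cut at about 5.5% in these data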;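 further: 0% = DMSO wells median and 100% = median of wells with control inhibitor compound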
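System: purified T. brucei MetRS enzyme / Detection: Kinase-Glo luciferase luminescence reporting remaining unconsumed ATP / Medium: HEPES buffer with MgCl2, KCl, DTT, spermine, BSA, pyrophosphatase / Replication: singlicate, one well per compound / Evaluation: percent inhibition relative to median high and low control wells / Schedule: 2 h aminoacylation at 25 °C after 15 min preincubation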
SKN-1 inh – blocks SKN-1 activity in C. elegans; C. elegans VP596 Pgst-4::GFP/RFP ratio, acrylamide-induced, 24 h; inhibition, % at 21.8 µM; 360,000 compounds, 0.49% hits; AID 624304;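 active means interference check ratio from 0.5 to 1.5 plus GFP to RFP signal ratio inhibition reaching or exceeding a fixed threshold, cut at about 30% in these data, passing the limit was not always enough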
PREPL inhibitor – human PREPL enzyme inhibition; inhibition, % at 5.96 µM; 320,000 compounds, 0.68% hits; Q4J6C6; recombinant PREPL, fluorescence polarization activity-based probe; in the data active means inhibition above about 43%;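 further: 0% = enzyme with DMSO and 100% = wells lacking enzyme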
Target sequence (Q4J6C6 whole entry, looked up): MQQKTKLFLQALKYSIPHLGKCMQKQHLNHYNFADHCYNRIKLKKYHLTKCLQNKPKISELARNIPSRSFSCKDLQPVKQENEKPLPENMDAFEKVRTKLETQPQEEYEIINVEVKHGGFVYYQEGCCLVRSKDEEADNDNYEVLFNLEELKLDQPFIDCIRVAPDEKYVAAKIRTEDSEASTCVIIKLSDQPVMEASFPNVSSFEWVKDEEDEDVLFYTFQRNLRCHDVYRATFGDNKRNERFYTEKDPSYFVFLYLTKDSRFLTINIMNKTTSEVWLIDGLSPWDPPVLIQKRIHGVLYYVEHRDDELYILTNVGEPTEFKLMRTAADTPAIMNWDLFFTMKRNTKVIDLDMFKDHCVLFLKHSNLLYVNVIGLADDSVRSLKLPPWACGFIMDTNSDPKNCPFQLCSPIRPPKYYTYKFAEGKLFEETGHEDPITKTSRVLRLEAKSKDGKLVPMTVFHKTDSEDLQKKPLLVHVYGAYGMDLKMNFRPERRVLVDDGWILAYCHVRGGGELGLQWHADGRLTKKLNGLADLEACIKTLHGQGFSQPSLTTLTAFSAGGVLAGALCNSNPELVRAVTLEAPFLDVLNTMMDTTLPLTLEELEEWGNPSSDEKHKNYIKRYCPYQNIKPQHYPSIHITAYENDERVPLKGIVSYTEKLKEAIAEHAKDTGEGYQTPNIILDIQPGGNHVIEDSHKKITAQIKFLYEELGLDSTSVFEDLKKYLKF
MT1-MMP act inh – inhibitors of human MT1-MMP activation. AID 651647. 360,000 compounds, 0.061% hits. P50281. HT1080 RFP-PRO-GFP cells, GFP/RFP ratio fluorescence, overnight; percent of plate control window, DMSO zero. GFP/RFP ratio change, % at 20 µM;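 active means GFP/RFP ratio change of at least 30% with cell ATP level not reduced by more than half and red fluorescence within 50% of control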
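Assay system: HT1080 cells carrying an RFP-PRO-GFP reporter | Dosing: Single dose of 20 µM compound, 1% DMSO final | Incubation: Cells overnight before dosing, compound overnight, 37 °C, 5% CO2 | Evaluation: GFP/RFP fluorescence ratio | Control set: DMSO and RFP-L50D-GFP cell wells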
Numbers without * were called inactive; nt = no result given. Shown are actives, neighbours in structure and some others; about 1.8% of the full set was active somewhere.

SMILES | hiPSC survival | E coli Lon inh | TbMetRS inhib | SKN-1 inh | PREPL inhibitor | MT1-MMP act inh
CC1=C(C(=O)OCc2ccccc2)C(c2ccccc2OS(=O)(=O)c2ccccc2[N+](=O)[O-])NC(=O)N1CCCC(=O)O (centres undefined) | nt | nt | nt | nt | 31.0 | nt
CN(C)c1oc(-c2ccco2)nc1C#N | 3.0 | 1.2 | -1.0 | 59.2* | 1.7 | 3.7
O=S(=O)(NC1CCCC1)c1cccc(S(=O)(=O)N2CCC(n3nnc4ccccc43)CC2)c1 | 3.8 | 2.1 | -0.4 | -4.5 | -11.1 | 6.8
S=C(NCc1cccs1)Nc1cccc(Cl)c1 | 1.0 | 5.1 | 2.5 | -7.6 | 3.5 | 5.3
NC(=O)COC(=O)CNC(=O)c1sc2ccccc2c1Cl | -1.2 | -0.8 | -0.1 | 1.7 | -3.7 | 1.4
c1ccc(-c2ccc(-c3ccncn3)cc2)cc1 | -0.5 | 2.5 | 0.2 | 55.6* | -12.7 | 0.5
Nc1nc(-c2ccc(Oc3ccccc3)cc2)cs1 | -0.6 | 1.8 | -0.1 | 43.7* | 8.5 | 0.6
CSc1cccc(NC(=O)c2cccc3cccnc23)c1 | -0.4 | -6.7 | -0.3 | 65.2* | -0.2 | -3.4
c1ccc(-c2csc(-c3ccncc3)n2)cc1 | 0.1 | 8.9 | -0.8 | 69.8* | -2.6 | -1.3
CC(C)[C@H]1COCCS(=O)(=O)N1Cc1ccccc1 | 0.0 | -7.6 | -0.2 | -6.6 | -4.1 | -2.4
CCOc1ccc(N2C(=O)CC(N(CCc3ccccc3)C(=O)/C=C/C(=O)O)C2=O)cc1 (centres undefined) | 0.6 | -2.0 | -1.1 | 1.1 | -6.7 | 0.3
CC(C)N(C)c1ncnc2c1ncn2[C@H]1CN(Cc2ccc(-c3ccccc3)cc2)C[C@@H](CO)O1 | 10.0 | -4.8 | 0.2 | -1.7 | nt | -5.4
CC(=O)Nc1cc(-c2ccccc2)cn2c(-c3cccc(C(C)=O)c3)cnc12 | -0.7 | -0.4 | 0.2 | 7.8 | nt | -4.0
CC(C(=O)N1CCN(C)CC1)N1C(=O)c2ccccc2C1=O (centres undefined) | 1.5 | -4.4 | -1.0 | 36.1* | 2.0 | 4.1
O=C(CCN1CCN(C(=O)c2ccccc2)CC1)c1ccc(Br)cc1 | 0.4 | 5.7 | 0.2 | -4.9 | -12.8 | 2.4
Cc1nc2sccn2c(=O)c1S(=O)(=O)N1CCN(c2ccccc2F)CC1 | 5.9 | 4.6 | -0.1 | -10.8 | nt | 4.7
O=C1NC[C@@H](CCCCN2C[C@H](Cc3ccc(O)cc3)N(CCc3ccccc3)C(=O)C2=O)N(CCC2CCCCC2)C1=O | 0.7 | -4.6 | 0.3 | -7.2 | nt | 7.5
COc1ccccc1-c1ncn(Cc2cccc(-c3ccccc3)c2)c1-c1cc(C)cc(C)c1 | nt | nt | -0.3 | 4.7 | nt | -7.7
Cc1cc(=O)n2nc(N3CCCC(C(=O)Nc4cccc(C)c4C)C3)sc2n1 (centres undefined) | -1.4 | -3.3 | -0.2 | 12.2 | nt | 5.6
COC(=O)CN1C(=S)N(Cc2ccccc2)C(=O)C1CC(=O)Nc1ccc(Br)cc1 (centres undefined) | -3.9 | 3.6 | 64.2* | 38.8* | -5.1 | 2.4
CC(C)c1nnc(NC(=O)CC(C)c2ccccc2)s1 (centres undefined) | -0.5 | -9.6 | -1.7 | 10.2 | -9.1 | -1.7
Cc1ccc(S(=O)(=O)N2C(c3ccccc3)CC(=O)C3CN(S(=O)(=O)c4ccc(Cl)cc4)C(c4ccccc4)CC32)cc1 (centres undefined) | nt | nt | -0.9 | -10.9 | nt | -4.7
Cn1c(Cc2c[nH]c3ccccc23)n[nH]c1=S | 3.8 | -11.9 | 0.1 | 44.2* | -11.8 | -4.0
COc1ccccc1C(=O)Nc1ccc(Br)c2cccnc12 | 0.8 | 3.9 | -0.7 | 38.9* | -10.3 | -3.3
O=[N+]([O-])c1ccc(N2CCN(c3ccc([N+](=O)[O-])cc3CO)CC2)c(CO)c1 | -0.5 | 7.5 | 1.6 | 5.1 | 36.6 | -12.4
SMILES | hiPSC survival | E coli Lon inh | TbMetRS inhib | SKN-1 inh | PREPL inhibitor | MT1-MMP act inh
O=C(COc1ccc(/C=C2/NC(=O)NC2=O)cc1)Nc1ccc(F)cc1 | 0.6 | 6.1 | 0.2 | -5.3 | 15.5 | 3.0
O=C(O)c1ccc(-c2noc(-c3cccc(C(F)(F)F)c3)n2)cc1 | 5.2 | 7.1 | -0.2 | 5.2 | 0.3 | 4.5
O=C(NCc1ccc(F)cc1)c1cc(C2CCCCN2C(=O)CCCc2ccccc2)on1 (centres undefined) | 0.5 | -13.7 | -0.2 | 6.6 | nt | -1.0
c1ccc(-c2csc(Nc3ccccn3)n2)cc1 | -0.8 | 7.5 | -0.6 | 66.9* | 3.5 | 0.7
CC(NC(=O)c1cc(COc2ccccc2)on1)c1nccs1 (centres undefined) | 0.4 | 1.2 | 1.1 | 35.5* | 6.1 | -0.3
CCCCN(C(=O)c1cccc(S(=O)(=O)N2CC(C)OC(C)C2)c1)c1c(N)n(CC(C)C)c(=O)[nH]c1=O (centres undefined) | -0.5 | -5.5 | -0.3 | 6.3 | 6.3 | -3.1
COc1cc(F)ccc1-c1csc(C(C)(O)c2ccc(F)c(F)c2)n1 (centres undefined) | 3.1 | -2.8 | -0.2 | 7.1 | nt | 0.0
COC(=O)[C@]12CCCCC=C1N(Cc1ccc3c(c1)OCO3)C(=O)[C@H](CC(=O)NCCCCc1ccccc1)C2 | nt | nt | -0.9 | -9.4 | nt | -5.7
CCN(CC)C(=O)C1=C(C)N(Cc2ccc(C(C)(C)C)cc2)C(=O)C(CC(=O)NCCN2CCOCC2)C1 (centres undefined) | 5.8 | -0.5 | -0.1 | 18.2 | nt | 1.3
Cc1ccccc1C(=O)N1CC(=O)Nc2ccc(F)cc2C1c1ccc(F)cc1 (centres undefined) | 0.3 | 3.2 | -1.6 | 20.1 | 22.5 | -12.8
CCOc1ccc2nc(NC(=O)CN3CCC(n4nnc5cc(C(F)(F)F)ccc54)CC3)sc2c1 | -0.9 | -5.3 | -0.1 | 38.5* | 5.5 | 2.0
CCN1C(c2ccccc2)=C(c2ccccc2)S/C1=C\C=C1/SC(=S)N(C)C1=O | -3.6 | -20.4 | 0.3 | 49.6* | -22.3 | 31.1
CCCNC(=O)c1ccc2snnc2c1 | 7.5 | 4.6 | -0.2 | 36.0* | -4.2 | -2.1
CC(C)(C)NC(=O)NC(=O)CN1CCc2ccccc21 | 0.3 | -9.8 | -0.3 | 5.1 | 10.9 | 0.3
N=C1C(c2nc(-c3ccc(Cl)cc3)cs2)=C(O)CN1CCCN1CCOCC1 | 1.7 | 5.2 | 0.1 | -1.5 | 56.6* | -2.6
N=c1n(CCN2CCCCC2)c2ccccc2n1CC(O)c1ccc(Cl)c(Cl)c1 (centres undefined) | -3.1 | -6.3 | -0.2 | 0.9 | 49.9* | -5.7
Cc1cc(C)c(OCC(=O)NCC(C)(C)N2CCOCC2)c(C)c1 | 0.9 | -0.8 | -0.2 | 1.9 | -8.0 | 3.2
CCOc1ccc(/C=C2\CCCc3c2nc2ccccc2c3C(=O)O)cc1OC | -0.4 | 178.4* | -0.1 | -64.8 | 18.9 | -74.6
COc1ccc2cc(N3CCCC3=O)ccc2c1 | -3.4 | -4.9 | -0.2 | 40.7* | nt | 2.8
COc1ccc2c(c1)OC/C(=C/c1cccs1)C2=O | -2.4 | -2.9 | -0.1 | 53.6* | 0.4 | 3.1
Nc1nc(NCCO)nc(N2CCCCCC2)c1[N+](=O)[O-] | -0.3 | 6.2 | -0.7 | 7.2 | 9.7 | -3.1
O=C(c1ccc(Cn2c(=S)[nH]c3ccc(N4CCOCC4)cc3c2=O)cc1)N1CCN(c2ccc(F)cc2)CC1 | 0.1 | 3.0 | -0.4 | -3.2 | 63.3* | -1.4
O=c1[nH]c2ccccc2nc1N1CCOCC1 | -0.6 | -0.1 | -0.7 | 22.9 | -2.1 | -1.7
O=C(O)C1CCCCC1C(=O)NCCc1c[nH]c2ccccc12 (centres undefined) | -3.4 | 2.6 | -0.5 | 37.1* | 30.0 | -2.7
